Experimental data taken from ChEMBL document CHEMBL1156273, “Membrane permeable cyclic peptidyl inhibitors against human Peptidylprolyl Isomerase Pin1” (J Med Chem, 2010).
Active and inactive are the calls of the source. The rule behind the calls is not given here. Square brackets hold non-standard residues; d marks the D form. Peptide text beside a SMILES is read from it. dalloThr(PO3H2) = C[C@@H](OP(=O)(O)O)[C@@H](N)C(=O)O; d(pT) = C[C@H](OP(=O)(O)O)[C@@H](N)C(=O)O; 2Nal = N[C@@H](Cc1ccc2ccccc2c1)C(=O)O; Pip = O=C(O)[C@@H]1CCCCN1

Key:
[1] = test system: HeLa; assay: Cellular uptake in human HeLa cells assessed as cytoplasmic localization at 1 uM after 48 hrs by fluorescence microscopy; assay type: ADME, cell-based
How it was run: (§1)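 HeLa cells in DME + 10% FBS, 1% pen/strep, 37 °C, 5% CO2, grown on cover glass. Given 0 or 1.0 μM FITC-labeled peptide (FITC on the Glu side chain via a Lys linker) for 48 h. Then PBS-washed, fixed in 3.7% paraformaldehyde, permeabilized with goat serum/Triton X-100, DAPI-stained, and imaged by fluorescence microscopy.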

[2] = test system: HeLa; assay: Cellular uptake in human HeLa cells assessed as nuclear localization at 1 uM after 48 hrs by fluorescence microscopy; assay type: ADME, cell-based; how it was run: as §1
[3] = test system: BT-474; assay: Antiproliferative activity against human BT474 cells at […] after 6 days; assay type: functional
[4] = molecular target: Peptidyl-prolyl cis-trans isomerase NIMA-interacting 1 (Homo sapiens) (UniProt Q13526); assay: Inhibition of Pin1 in human BT474 cells assessed as increase in PML level at 5 uM by Western blotting; assay type: cell-based; conditions: BT-474
Sequence of Peptidyl-prolyl cis-trans isomerase NIMA-interacting 1 (Homo sapiens) (Q13526 whole entry): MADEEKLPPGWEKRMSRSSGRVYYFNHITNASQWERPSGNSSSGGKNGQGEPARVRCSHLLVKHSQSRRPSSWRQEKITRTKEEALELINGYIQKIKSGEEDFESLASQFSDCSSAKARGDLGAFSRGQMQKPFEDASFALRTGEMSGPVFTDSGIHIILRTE
How it was run: (§2)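 Cells given peptide for 48 h: HeLa in DME + 10% FBS, pen/strep; BT-474 in Hybri-Care DME + 10% FBS. Vehicle control DMSO. Lysed in RIPA with protease inhibitors, equal protein (Bradford) on 8% SDS-PAGE, nitrocellulose transfer, milk block. Probed with anti-SMRT, anti-PML and anti-β-actin (loading), HRP secondary, chemiluminescent detection.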

[5] = molecular target: Peptidyl-prolyl cis-trans isomerase NIMA-interacting 1 (Homo sapiens) (UniProt Q13526); assay: Inhibition of Pin1 in human BT474 cells assessed as increase in SMRT level at 5 uM by Western blotting; assay type: cell-based; conditions: BT-474; how it was run: as §2

SMILES | Drug uptake [1] | Drug uptake [2] | Activity [3] | Activity [4] | Activity [5]
C[C@H](O)[C@H]1NC(=O)[C@H](CCCNC(=N)N)NC(=O)[C@H](CCCNC(=N)N)NC(=O)[C@H](CCCNC(=N)N)NC(=O)[C@H](CCC(N)=O)NC(=O)[C@H](CCCNC(=N)N)NC(=O)[C@H](CCCNC(=N)N)NC(=O)[C@H](Cc2ccc3ccccc3c2)NC(=O)[C@@H]2CCCCN2C1=O (cyclo([2Nal]RRQRRR[dT][Pip])) | Active | Active | – | – | –
C[C@H]1NC(=O)[C@H](CCC(N)=O)NC(=O)[C@H](CCCN)NC(=O)[C@H](Cc2ccc3ccccc3c2)NC(=O)[C@@H]2CCCCN2C(=O)[C@@H]([C@@H](C)OP(=O)(O)O)NC(=O)CNC1=O | – | – | inactive | – | –
C[C@H](O)[C@H]1NC(=O)[C@@H](CCCNC(=N)N)NC(=O)[C@@H](CCCNC(=N)N)NC(=O)[C@H](CCC(N)=O)NC(=O)[C@@H](CCCNC(=N)N)NC(=O)[C@@H](CCCNC(=N)N)NC(=O)[C@@H](CCCNC(=N)N)NC(=O)[C@H](CCCNC(=N)N)NC(=O)[C@H](Cc2ccc3ccccc3c2)NC(=O)[C@@H]2CCCCN2C1=O (cyclo([dR][dR][dT][Pip][2Nal]R[dR][dR][dR]Q)) | Active | Active | – | – | –
C[C@H](OP(=O)(O)O)[C@H]1NC(=O)[C@@H](CCCNC(=N)N)NC(=O)[C@@H](CCCNC(=N)N)NC(=O)[C@H](CCC(N)=O)NC(=O)[C@@H](CCCNC(=N)N)NC(=O)[C@@H](CCCNC(=N)N)NC(=O)[C@@H](CCCNC(=N)N)NC(=O)[C@H](CCCNC(=N)N)NC(=O)[C@H](Cc2ccc3ccccc3c2)NC(=O)[C@@H]2CCCCN2C1=O (cyclo([dR][dR][d(pT)][Pip][2Nal]R[dR][dR][dR]Q)) | Active | Active | – | – | –
C[C@H](O)[C@H]1NC(=O)[C@@H](CCCNC(=N)N)NC(=O)[C@@H](CCCNC(=N)N)NC(=O)[C@H](CCC(N)=O)NC(=O)[C@H](CCCNC(=N)N)NC(=O)[C@H](Cc2ccc3ccccc3c2)NC(=O)[C@@H]2CCCCN2C1=O | Active | Active | – | – | –
C[C@@H](OP(=O)(O)O)[C@H]1NC(=O)[C@@H](CCCNC(=N)N)NC(=O)[C@@H](CCCNC(=N)N)NC(=O)[C@H](CCC(N)=O)NC(=O)[C@H](CCCNC(=N)N)NC(=O)[C@H](Cc2ccc3ccccc3c2)NC(=O)[C@@H]2CCCCN2C1=O | Active | Active | – | – | –
C[C@@H](OP(=O)(O)O)[C@H]1NC(=O)[C@H](CCCNC(=N)N)NC(=O)[C@H](CCCNC(=N)N)NC(=O)[C@H](CCCNC(=N)N)NC(=O)[C@H](CCC(N)=O)NC(=O)[C@H](CCCNC(=N)N)NC(=O)[C@H](CCCNC(=N)N)NC(=O)[C@H](Cc2ccc3ccccc3c2)NC(=O)[C@@H]2CCCCN2C1=O (cyclo([2Nal]RRQRRR[dalloThr(PO3H2)][Pip])) | Active | Active | – | Active | Active
CC1NC(=O)[C@H](CCC(N)=O)NC(=O)[C@H](Cc2ccc(O)cc2)NC(=O)[C@H](Cc2ccc3ccccc3c2)NC(=O)[C@@H]2CCCCN2C(=O)[C@@H]([C@@H](C)OP(=O)(O)O)NC(=O)CN(C)C1=O (stereo in doubt) | – | – | inactive | – | –
